# Test results as given in ChEMBL document CHEMBL1157848, “Derivatives of benzimidazole pharmacophore: synthesis, anticonvulsant, antidiabetic and DNA cleavage studies” (2010).
# Activity calls are given as the source filed them. The rule behind the calls is not given here.
# Columns and labels:
# Rattus norvegicus [1] = test: Anticonvulsant activity in Wistar albino rat assessed as time spent on clonic convulsions phase at 60 mg/kg by MES test (RVb = 16.80 +/- 2.50 sec); assay type: functional
# Procedure, shortened: (§1)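 Maximal electroshock (MES) convulsion model in rats. Duration in seconds of the flexion, extensor, clonus and stupor phases was recorded, along with recovery or death. The vehicle control was 1% w/w gum acacia and phenytoin was the reference. Data are mean ± SEM, with P < 0.05 taken as significant.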
# Rattus norvegicus [2] = test: Anticonvulsant activity in Wistar albino rat assessed as time spent on tonic extensor phase at 60 mg/kg by MES test (RVb = 11 +/- 0.57 sec); assay type: functional; procedure, shortened: as §1
# Rattus norvegicus [3] = test: Anticonvulsant activity in Wistar albino rat assessed as time spent on tonic flexion phase at 60 mg/kg by MES test (RVb = 3.12 +/- 0.31 sec); assay type: functional; procedure, shortened: as §1
# Rattus norvegicus [4] = test: Anticonvulsant activity in Wistar albino rat assessed as time spent on stupor phase at 60 mg/kg by MES test (RVb = 218.33 +/- 5.80 sec); assay type: functional; procedure, shortened: as §1
# Rattus norvegicus [5] = test: Anticonvulsant activity in Wistar albino rat assessed as time spent on tonic flexion phase at 80 mg/kg by MES test (RVb = 3.12 +/- 0.31 sec); assay type: functional; procedure, shortened: as §1
# Rattus norvegicus [6] = test: Anticonvulsant activity in Wistar albino rat assessed as time spent on clonic convulsions phase at 80 mg/kg by MES test (RVb = 16.80 +/- 2.50 sec); assay type: functional; procedure, shortened: as §1
# Rattus norvegicus [7] = test: Anticonvulsant activity in Wistar albino rat assessed as time spent on stupor phase at 80 mg/kg by MES test (RVb = 218.33 +/- 5.80 sec); assay type: functional; procedure, shortened: as §1
# Rattus norvegicus [8] = test: Anticonvulsant activity in Wistar albino rat assessed as time spent on tonic extensor phase at 80 mg/kg by MES test (RVb = 11 +/- 0.57 sec); assay type: functional; procedure, shortened: as §1
# Rattus norvegicus [9] = test: Antidiabetic activity in Wistar albino rat assessed as reduction of blood glucose level administered qd for 9 days measured after 30 mins last post dose by oral glucose tolerance test (RVb = 183.2 +/- 3.68 mg/dl); assay type: functional
# Rattus norvegicus [10] = test: Antidiabetic activity in Wistar albino rat assessed as reduction of blood glucose level administered qd for 9 days by glucose oxidation method (RVb = […] +/- […] mg/dl); assay type: functional
# Rattus norvegicus [11] = test: Antidiabetic activity in Wistar albino rat assessed as reduction of fasting blood glucose level administered qd for 9 days by oral glucose tolerance test (RVb = 83.33 +/- 1.54 mg/dl); assay type: functional
# Rattus norvegicus [12] = test: Antidiabetic activity in Wistar albino rat assessed as reduction of blood glucose level administered qd for 9 days measured after 90 mins last post dose by oral glucose tolerance test (RVb = 135.7 +/- 2.9 mg/dl); assay type: functional
# Rattus norvegicus [13] = test: Anticonvulsant activity in Wistar albino rat assessed as time spent on stupor phase at 20 mg/kg by MES test (RVb = 218.33 +/- 5.80 sec); assay type: functional; procedure, shortened: as §1
# Rattus norvegicus [14] = test: Anticonvulsant activity in Wistar albino rat assessed as time spent on tonic flexion phase at 20 mg/kg by MES test (RVb = 3.12 +/- 0.31 sec); assay type: functional; procedure, shortened: as §1
# Rattus norvegicus [15] = test: Anticonvulsant activity in Wistar albino rat assessed as time spent on tonic extensor phase at 20 mg/kg by MES test (RVb = 11 +/- 0.57 sec); assay type: functional; procedure, shortened: as §1
# Rattus norvegicus [16] = test: Anticonvulsant activity in Wistar albino rat assessed as time spent on clonic convulsions phase at 20 mg/kg by MES test (RVb = 16.80 +/- 2.50 sec); assay type: functional; procedure, shortened: as §1
# Rattus norvegicus [17] = test: Anticonvulsant activity in Wistar albino rat assessed as time spent on clonic convulsions phase at 85 mg/kg by MES test (RVb = 16.80 +/- 2.50 sec); assay type: functional; procedure, shortened: as §1
# Rattus norvegicus [18] = test: Anticonvulsant activity in Wistar albino rat assessed as time spent on stupor phase at 85 mg/kg by MES test (RVb = 218.33 +/- 5.80 sec); assay type: functional; procedure, shortened: as §1
# Rattus norvegicus [19] = test: Anticonvulsant activity in Wistar albino rat assessed as time spent on tonic extensor phase at 85 mg/kg by MES test (RVb = 11 +/- 0.57 sec); assay type: functional; procedure, shortened: as §1
# Nucleic Acid = test: Induction of Escherichia coli DNA cleavage at 25 mg after 2 hrs using ethidium bromide staining by agarose gel electrophoresis methos; assay type: nucleic-acid assay
# Procedure, shortened: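 Genomic DNA came from E. coli grown 24 h at 37 °C in nutrient broth. It was extracted by SDS/EDTA lysis, phenol then chloroform–isoamyl alcohol, and ethanol precipitation, and dissolved in TAE. Samples were incubated with the DNA 2 h at 37 °C, mixed 1:1 with bromophenol blue, and run on agarose in TAE at 50 V alongside a DNA marker. Gels were ethidium bromide stained 10–15 min and cleavage judged visually.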
# Rattus norvegicus [20] = test: Anticonvulsant activity in Wistar albino rat assessed as time spent on tonic flexion phase at 85 mg/kg by MES test (RVb = 3.12 +/- 0.31 sec); assay type: functional; procedure, shortened: as §1
compound,measurement,setting,value
O=C(CSc1nc2ccccc2[nH]1)NN1C(=O)CSC1c1c(O)ccc2ccccc12 (configuration not stated),Time,Rattus norvegicus [1],1.8 s
same,Time,Rattus norvegicus [2],3.98 s
same,Time,Rattus norvegicus [3],3.08 s
same,Time,Rattus norvegicus [4],172.5 s
O=C(CSc1nc2ccccc2[nH]1)NN1C(=O)CSC1c1ccccc1 (configuration not stated),Time,Rattus norvegicus [5],3.2 s
same,Time,Rattus norvegicus [6],1.2 s
same,Time,Rattus norvegicus [7],192.5 s
same,Time,Rattus norvegicus [8],9.2 s
O=[N+]([O-])c1ccc(-c2nnc(CSc3nc4ccccc4[nH]3)o2)c(Cl)c1,Activity,Rattus norvegicus [9],155.3 mg/dL
same,Activity,Rattus norvegicus [10],187.7 mg/dL
same,Activity,Rattus norvegicus [11],77.17 mg/dL
same,Activity,Rattus norvegicus [12],121.7 mg/dL
O=C1NC(=O)C(c2ccccc2)(c2ccccc2)N1 [PHENYTOIN],Time,Rattus norvegicus [13],158.6 s
same,Time,Rattus norvegicus [14],2.87 s
same,Time,Rattus norvegicus [15],0 s
same,Time,Rattus norvegicus [16],4.9 s
O=C1NC(=O)C(=O)C(=O)N1 [ALLOXAN],Activity,Rattus norvegicus [10],339.8 mg/dL
O=C(CSc1nc2ccccc2[nH]1)NN1C(=O)CSC1c1ccccc1O (configuration not stated),Time,Rattus norvegicus [17],15.62 s
same,Time,Rattus norvegicus [18],209.3 s
same,Time,Rattus norvegicus [19],4.33 s
same,Activity,Nucleic Acid,Active
same,Time,Rattus norvegicus [20],3.14 s
Nc1ccc(-c2nnc(CSc3nc4ccccc4[nH]3)o2)cc1,Activity,Rattus norvegicus [9],155.5 mg/dL
same,Activity,Rattus norvegicus [10],335.5 mg/dL
same,Activity,Rattus norvegicus [11],80.85 mg/dL
same,Activity,Rattus norvegicus [12],106.5 mg/dL
COc1ccc(Cl)cc1C(=O)NCCc1ccc(S(=O)(=O)NC(=O)NC2CCCCC2)cc1 [GLYBURIDE],Activity,Rattus norvegicus [9],176.8 mg/dL
same,Activity,Rattus norvegicus [10],139.2 mg/dL
same,Activity,Rattus norvegicus [12],105.7 mg/dL
Oc1cc(-c2nnc(CSc3nc4ccccc4[nH]3)o2)cc(O)c1O,Activity,Rattus norvegicus [9],174.2 mg/dL
same,Activity,Rattus norvegicus [10],386.4 mg/dL
same,Activity,Rattus norvegicus [11],73.33 mg/dL
same,Activity,Rattus norvegicus [12],110 mg/dL
Nc1ccc(C2SCC(=O)N2NC(=O)CSc2nc3ccccc3[nH]2)cc1 (configuration not stated),Time,Rattus norvegicus [1],15.4 s
same,Time,Rattus norvegicus [2],5.66 s
same,Time,Rattus norvegicus [3],3.15 s
same,Time,Rattus norvegicus [4],210.5 s
